Measured values taken from article PMC5855950 (RNA, 2018).

Assays:
DsRedCAG250 Drosophila = experiment: Climbing ability assay, DsRedCAG250 Drosophila; format: in vivo; conditions: 100 µM at third instar larval stage; elav>DsRedCAG250 flies at 5, 10 and 15 dpe
Outline: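 Flies carried elav-GAL4 and UAS-DsRedCAG250 and were reared at 25°C. Larval dosing was a 2 h feed of third instar larvae on peptide in 2% sucrose at room temperature, with climbing tested at 5, 10 and 15 dpe. Adult dosing: 5 or 10 dpe flies were starved 8 h, then fed overnight on peptide-sucrose filter paper, and tested at 10 or 15 dpe.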

Htt-exon1Q93 Drosophila = experiment: Pseudopupil assay, Htt-exon1Q93 Drosophila; format: in vivo; conditions: 100 µM at third instar larval stage, 1 dpe adults
Outline: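 Flies were raised at 21.5°C. Third instar larvae fed 2 h at room temperature on peptide in 2% sucrose solution. Rhabdomeres per ommatidium were counted by pseudopupil assay at 1 dpe for Htt-exon1Q93 flies and 12 dpe for flMJDQ84 flies. Experiments were repeated at least three times (n = 10 fly heads), as mean ± SEM, one-way ANOVA with Tukey test.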

GADD45A mRNA = experiment: Real-time PCR: GADD45A mRNA expression in HEK293 cells; format: cell-based, human; conditions: three repeats
Outline: (§1)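 RNA was extracted from HEK293 cells with TRIzol. One µg was reverse transcribed using random hexamer primers. GADD45A and HBB transcripts were quantified with TaqMan gene expression probes on a real-time PCR system.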

HBB mRNA = experiment: Real-time PCR: HBB mRNA expression in HEK293 cells; format: cell-based, human; conditions: three repeats
Outline: as §1

[1] = test system: EGFPCAG78-expressing HEK293 cells; experiment: LDH assay: suppression of death of EGFPCAG78-expressing HEK293 cells; format: cell-based, human; conditions: scrambled control, Supplemental Fig. S1
Outline: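 HEK293 cells were grown in DMEM with 10% FBS at 37°C and 5% CO2 and seeded at 1 × 10^5 per well. They were lipofected with pEGFPCAG78, and TAT-peptide was added immediately after at 0.1–25 µM (8 levels). LDH activity in the medium was read at 72 h and normalised to the no-peptide control. IC50 came from variable-slope nonlinear regression; at least 3 repeats.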

Q: How did the “climbing defects, larval treatment” value (DsRedCAG250 Drosophila) turn out when “YGRKKRRQRRRGGEDIKSRVEAASILYFIKKK [TAT-BIND-S]” was run?
A: had no effect

Q: And the “retinal degeneration, Htt-exon1Q93” value (Htt-exon1Q93 Drosophila)?
A: but not TAT-BIND-S

Q: What about the “GADD45A mRNA expression” value (GADD45A mRNA) of the same sequence?
A: no significant change

Q: What about the “HBB mRNA expression” value (HBB mRNA) of the same sequence?
A: no significant change

Q: And the “effect on cell death” value [1]?
A: did not suppress or elicit cell death
